Measurements reported in ChEMBL document CHEMBL5532737, “Lead Identification of Novel Naphthyridine Derivatives as Potent SOS1 Inhibitors” (ACS Med Chem Lett, 2024).
Calls of active or inactive are those of the source. The calls are words filed in the database; no cut-off is given here.

Assays:
[1] = molecular target: SOS1-KRAS (Homo sapiens, UniProt Q07889); experiment: Inhibition of SOS1/KRAS G12C mutant (unknown origin) protein-protein interaction incubated for 2 hrs by HTRF analysis; assay type: protein-complex assay
[2] = Inhibition of ERK phosphorylation in human PC-9 cells incubated for 1 hr by HTRF analysis; assay type: cell-based; settings: PC-9, 1 h
[3] = Cmax in ICR mouse at 5 mg/kg, po measured upto 24 hrs by LCMS analysis; assay type: ADME, organism-based; settings: in vivo
In short: (§1)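 Mice were dosed once orally at 5 mg/kg or intravenously at 1 mg/kg, both in solution in 5% DMSO + 95% (20% HP-β-CD). Cmax is the highest observed plasma concentration, AUC the area under the plasma concentration–time curve, and F the bioavailability. CL is reported as elimination rate and t1/2 as elimination half-life.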

[4] = AUC in ICR mouse at 5 mg/kg, po measured upto 24 hrs by LCMS analysis; assay type: ADME, organism-based; settings: in vivo; in short: as §1
[5] = Oral bioavailability in ICR mouse at 5 mg/kg measured upto 24 hrs by LCMS analysis; assay type: ADME, organism-based; settings: in vivo; in short: as §1
[6] = Clearance in ICR mouse at 1 mg/kg, iv measured upto 24 hrs by LCMS analysis; assay type: ADME, organism-based; settings: in vivo; in short: as §1
[7] = Elimination half life in ICR mouse at 1 mg/kg, iv measured upto 24 hrs by LCMS analysis; assay type: ADME, organism-based; settings: in vivo, read-out: beta t1/2 (converted); in short: as §1
[8] = tested on: NCI-H358; experiment: Antiproliferative activity against human NCI-H358 cells harboring KRAS G12C mutant assessed as inhibition of cell proliferation incubated for 5 days by celltiter-glo 3D assay; assay type: functional, cell-based; settings: NCI-H358, 120 h
[9] = tested on: NCI-H358; experiment: Antitumor activity against human NCI-H358 cells harboring KRAS G12C mutant xenografted in BALB/c mouse assessed as tumor growth inhibition at 50 mg/kg, po measured after 28 days; assay type: functional; settings: NCI-H358, 672 h, time 28 day, read-out: TGI
In short: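 Subcutaneous NCI-H358 (KRAS G12C) xenograft mice given the drug orally. Efficacy is expressed as tumour growth inhibition (TGI), shown as mean ± SEM and compared with the vehicle group on day 28 (P < 0.05). Tumour p-ERK and plasma drug levels were measured 2 and 24 h after treatment.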

[10] = Toxicity against BALB/c mouse xenografted with human NCI-H358 cells harboring KRAS G12C mutant assessed as body weight loss at 50 mg/kg, po measured after 28 days; assay type: organism-based; settings: in vivo, 672 h, time 28 day
[11] = tested on: NCI-H358; experiment: Antitumor activity against human NCI-H358 cells harboring KRAS G12C mutant xenografted in BALB/c mouse assessed as reduction in ERK phosphorylation at 50 mg/kg, po measured after 28 days; assay type: functional, organism-based; settings: time 28.0 day
[12] = Plasma protein binding in mouse assessed as unbound fraction incubated for 4 hrs by LC-MS/MS analysis; assay type: ADME, cell-free
[13] = Plasma protein binding in rat assessed as unbound fraction incubated for 4 hrs by LC-MS/MS analysis; assay type: ADME, cell-free
[14] = Plasma protein binding in dog assessed as unbound fraction incubated for 4 hrs by LC-MS/MS analysis; assay type: ADME, cell-free, Canis lupus familiaris
[15] = Plasma protein binding in human assessed as unbound fraction incubated for 4 hrs by LC-MS/MS analysis; assay type: ADME, cell-free
[16] = molecular target: T1, Cytochrome P450 1A2 (Homo sapiens, UniProt P05177); experiment: Inhibition of CYP1A2 in human liver microsomes incubated for 5 mins by LC-MS/MS analysis; assay type: ADME, Microsome
T1 sequence (P05177 whole entry): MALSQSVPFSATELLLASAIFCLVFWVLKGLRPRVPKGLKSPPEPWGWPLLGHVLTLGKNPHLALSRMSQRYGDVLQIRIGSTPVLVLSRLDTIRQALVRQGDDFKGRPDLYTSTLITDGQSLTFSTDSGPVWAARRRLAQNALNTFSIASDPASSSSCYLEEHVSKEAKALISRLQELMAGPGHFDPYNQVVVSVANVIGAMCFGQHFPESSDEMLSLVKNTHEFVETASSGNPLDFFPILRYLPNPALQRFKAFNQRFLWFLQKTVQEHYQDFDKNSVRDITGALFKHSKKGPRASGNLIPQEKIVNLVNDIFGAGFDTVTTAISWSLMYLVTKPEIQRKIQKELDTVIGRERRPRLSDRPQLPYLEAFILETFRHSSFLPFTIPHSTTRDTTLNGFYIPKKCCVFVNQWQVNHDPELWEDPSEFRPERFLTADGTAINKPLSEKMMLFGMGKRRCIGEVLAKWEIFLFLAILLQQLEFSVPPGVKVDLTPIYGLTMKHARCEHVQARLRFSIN

[17] = molecular target: Cytochrome P450 2C9 (Homo sapiens, UniProt P11712); experiment: Inhibition of CYP2C9 in human liver microsomes incubated for 5 mins by LC-MS/MS analysis; assay type: ADME, Microsome
[18] = molecular target: Cytochrome P450 2C19 (Homo sapiens, UniProt P33261); experiment: Inhibition of CYP2C19 in human liver microsomes incubated for 5 mins by LC-MS/MS analysis; assay type: ADME, Microsome
[19] = molecular target: Cytochrome P450 2D6 (Homo sapiens, UniProt P10635); experiment: Inhibition of CYP2D6 in human liver microsomes incubated for 5 mins by LC-MS/MS analysis; assay type: ADME, Microsome
[20] = molecular target: Cytochrome P450 3A4 (Homo sapiens, UniProt P08684); experiment: Inhibition of CYP3A4 in human liver microsomes incubated for 5 mins by LC-MS/MS analysis; assay type: ADME, Microsome
[21] = molecular target: Voltage-gated inwardly rectifying potassium channel KCNH2 (Homo sapiens, UniProt Q12809); experiment: Inhibition of hERG transfected in HEK293 cells by whole-cell manual patch clamp assay; assay type: toxicity, cell-based
[22] = Drug concentration in mouse plasma at 50 mg/kg, po measured for 8 hrs; assay type: ADME, organism-based; settings: in vivo
In short: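 Mice received a single 50 mg/kg dose, and the unbound drug concentration in plasma was followed over time.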

[23] = tested on: NCI-H358; experiment: Antitumor activity against human NCI-H358 cells harboring KRAS G12C mutant xenografted in BALB/c mouse assessed as reduction in ERK phosphorylation at 50 mg/kg, po measured for 2 to 24 hrs; assay type: functional, organism-based; settings: time 2-24 hrs
In short: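 Tumor samples from NCI-H358 xenograft mice were assayed for p-ERK levels at 2 and 24 h after drug treatment. Plasma drug concentrations were measured at the same time points. Data are given as mean ± SEM.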

Sequence of SOS1-KRAS (Q07889 whole entry, looked up, stated change not applied): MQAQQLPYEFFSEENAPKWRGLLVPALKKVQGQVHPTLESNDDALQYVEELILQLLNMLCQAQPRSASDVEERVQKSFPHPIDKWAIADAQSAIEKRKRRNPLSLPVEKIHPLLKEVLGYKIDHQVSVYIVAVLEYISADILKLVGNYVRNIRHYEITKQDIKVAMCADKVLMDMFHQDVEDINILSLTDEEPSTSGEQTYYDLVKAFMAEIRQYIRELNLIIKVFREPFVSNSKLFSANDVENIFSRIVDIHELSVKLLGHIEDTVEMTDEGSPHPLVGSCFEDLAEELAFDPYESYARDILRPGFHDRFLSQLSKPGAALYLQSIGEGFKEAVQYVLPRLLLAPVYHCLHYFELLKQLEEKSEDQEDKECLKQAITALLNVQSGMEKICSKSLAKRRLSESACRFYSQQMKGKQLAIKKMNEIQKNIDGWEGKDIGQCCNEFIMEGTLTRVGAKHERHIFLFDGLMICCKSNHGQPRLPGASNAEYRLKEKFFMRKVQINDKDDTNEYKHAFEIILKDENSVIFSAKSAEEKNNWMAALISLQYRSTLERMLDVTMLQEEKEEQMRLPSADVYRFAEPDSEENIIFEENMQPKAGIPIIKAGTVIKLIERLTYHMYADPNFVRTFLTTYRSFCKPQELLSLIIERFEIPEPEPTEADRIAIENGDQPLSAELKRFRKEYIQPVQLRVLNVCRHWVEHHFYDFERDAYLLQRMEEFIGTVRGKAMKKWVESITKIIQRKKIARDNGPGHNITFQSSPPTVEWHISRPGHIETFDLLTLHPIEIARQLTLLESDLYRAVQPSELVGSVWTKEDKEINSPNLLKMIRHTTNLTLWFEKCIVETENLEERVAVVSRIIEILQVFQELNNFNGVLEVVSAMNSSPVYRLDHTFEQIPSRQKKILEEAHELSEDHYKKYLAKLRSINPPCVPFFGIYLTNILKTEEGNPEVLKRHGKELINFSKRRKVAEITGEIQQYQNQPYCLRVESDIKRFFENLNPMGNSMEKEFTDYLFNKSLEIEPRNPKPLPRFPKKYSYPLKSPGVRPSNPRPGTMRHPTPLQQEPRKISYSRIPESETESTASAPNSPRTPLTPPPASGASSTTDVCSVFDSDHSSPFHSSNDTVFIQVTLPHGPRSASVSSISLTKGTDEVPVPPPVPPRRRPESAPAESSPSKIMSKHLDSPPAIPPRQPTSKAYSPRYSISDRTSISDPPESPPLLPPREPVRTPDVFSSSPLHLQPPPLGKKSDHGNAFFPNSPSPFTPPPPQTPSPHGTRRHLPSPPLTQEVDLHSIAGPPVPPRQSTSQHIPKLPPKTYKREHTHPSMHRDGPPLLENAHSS
Sequence of Cytochrome P450 2D6 (P10635 whole entry): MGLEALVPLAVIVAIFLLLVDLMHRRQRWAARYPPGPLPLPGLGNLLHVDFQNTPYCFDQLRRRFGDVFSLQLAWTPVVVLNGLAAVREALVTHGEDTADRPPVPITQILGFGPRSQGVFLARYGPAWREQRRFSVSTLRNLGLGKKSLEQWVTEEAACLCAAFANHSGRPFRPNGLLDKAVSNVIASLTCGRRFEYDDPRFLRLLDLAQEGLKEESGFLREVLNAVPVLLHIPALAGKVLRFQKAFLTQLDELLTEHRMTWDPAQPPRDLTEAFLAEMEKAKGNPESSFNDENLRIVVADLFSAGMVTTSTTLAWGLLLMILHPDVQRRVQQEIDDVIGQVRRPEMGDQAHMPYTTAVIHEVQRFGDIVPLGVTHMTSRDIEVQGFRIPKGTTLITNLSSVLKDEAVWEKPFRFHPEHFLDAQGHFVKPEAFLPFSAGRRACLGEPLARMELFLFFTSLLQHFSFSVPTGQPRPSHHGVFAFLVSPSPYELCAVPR
Sequence of Cytochrome P450 2C19 (P33261 whole entry): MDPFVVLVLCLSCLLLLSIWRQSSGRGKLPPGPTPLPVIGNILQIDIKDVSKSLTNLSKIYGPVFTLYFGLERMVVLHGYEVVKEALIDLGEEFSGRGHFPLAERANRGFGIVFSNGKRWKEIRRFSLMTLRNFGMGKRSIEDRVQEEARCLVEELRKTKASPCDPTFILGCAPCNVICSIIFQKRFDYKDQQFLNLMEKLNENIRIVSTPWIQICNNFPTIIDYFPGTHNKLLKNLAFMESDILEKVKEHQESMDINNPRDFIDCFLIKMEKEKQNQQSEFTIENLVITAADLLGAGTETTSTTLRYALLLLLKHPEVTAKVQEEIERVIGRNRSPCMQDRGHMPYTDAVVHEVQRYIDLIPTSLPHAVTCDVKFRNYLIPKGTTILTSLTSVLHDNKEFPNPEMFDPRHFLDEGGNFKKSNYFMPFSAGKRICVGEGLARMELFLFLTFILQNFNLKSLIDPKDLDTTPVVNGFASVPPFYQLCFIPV
Sequence of Cytochrome P450 2C9 (P11712 whole entry): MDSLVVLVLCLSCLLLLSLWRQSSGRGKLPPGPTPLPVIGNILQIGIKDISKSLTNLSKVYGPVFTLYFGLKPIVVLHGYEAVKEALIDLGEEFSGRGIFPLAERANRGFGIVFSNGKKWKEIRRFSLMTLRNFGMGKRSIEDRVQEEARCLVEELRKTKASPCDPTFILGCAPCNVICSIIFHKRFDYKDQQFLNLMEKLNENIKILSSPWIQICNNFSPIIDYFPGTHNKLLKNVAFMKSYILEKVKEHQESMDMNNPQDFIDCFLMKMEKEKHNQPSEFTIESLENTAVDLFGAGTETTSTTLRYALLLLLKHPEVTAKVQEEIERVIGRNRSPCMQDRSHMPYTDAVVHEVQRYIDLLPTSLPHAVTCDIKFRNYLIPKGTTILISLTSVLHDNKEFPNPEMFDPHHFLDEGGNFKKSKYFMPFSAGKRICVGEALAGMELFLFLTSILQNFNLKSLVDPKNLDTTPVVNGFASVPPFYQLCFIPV
Sequence of Voltage-gated inwardly rectifying potassium channel KCNH2 (Q12809 whole entry): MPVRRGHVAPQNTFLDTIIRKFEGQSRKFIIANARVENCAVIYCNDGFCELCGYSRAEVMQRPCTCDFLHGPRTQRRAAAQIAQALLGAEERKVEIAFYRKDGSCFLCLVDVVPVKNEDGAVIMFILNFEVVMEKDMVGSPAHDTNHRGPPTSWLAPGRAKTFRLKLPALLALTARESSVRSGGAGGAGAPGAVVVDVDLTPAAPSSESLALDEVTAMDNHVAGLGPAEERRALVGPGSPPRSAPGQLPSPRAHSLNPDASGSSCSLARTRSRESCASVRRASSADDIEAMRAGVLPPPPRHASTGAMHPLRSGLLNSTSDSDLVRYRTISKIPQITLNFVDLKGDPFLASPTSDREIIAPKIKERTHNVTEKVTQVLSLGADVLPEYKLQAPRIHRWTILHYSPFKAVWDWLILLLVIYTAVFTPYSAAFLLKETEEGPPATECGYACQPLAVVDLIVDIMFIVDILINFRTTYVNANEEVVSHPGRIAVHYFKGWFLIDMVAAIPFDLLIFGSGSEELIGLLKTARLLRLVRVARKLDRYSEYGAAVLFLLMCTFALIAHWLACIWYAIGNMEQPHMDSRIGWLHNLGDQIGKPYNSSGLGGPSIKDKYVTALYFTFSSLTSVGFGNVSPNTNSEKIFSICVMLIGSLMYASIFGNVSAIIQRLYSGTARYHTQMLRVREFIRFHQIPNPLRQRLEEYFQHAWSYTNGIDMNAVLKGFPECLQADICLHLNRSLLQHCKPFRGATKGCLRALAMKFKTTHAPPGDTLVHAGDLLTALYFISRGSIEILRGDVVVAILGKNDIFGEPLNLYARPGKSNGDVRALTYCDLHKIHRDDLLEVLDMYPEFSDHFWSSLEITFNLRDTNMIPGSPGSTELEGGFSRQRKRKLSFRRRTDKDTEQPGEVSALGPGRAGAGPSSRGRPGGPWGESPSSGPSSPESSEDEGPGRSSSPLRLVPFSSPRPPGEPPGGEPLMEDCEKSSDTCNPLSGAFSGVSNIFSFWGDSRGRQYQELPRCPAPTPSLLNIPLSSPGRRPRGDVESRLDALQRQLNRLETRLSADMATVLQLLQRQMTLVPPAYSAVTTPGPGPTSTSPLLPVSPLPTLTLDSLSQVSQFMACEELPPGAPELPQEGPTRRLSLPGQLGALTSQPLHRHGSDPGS
Sequence of Cytochrome P450 3A4 (P08684 whole entry): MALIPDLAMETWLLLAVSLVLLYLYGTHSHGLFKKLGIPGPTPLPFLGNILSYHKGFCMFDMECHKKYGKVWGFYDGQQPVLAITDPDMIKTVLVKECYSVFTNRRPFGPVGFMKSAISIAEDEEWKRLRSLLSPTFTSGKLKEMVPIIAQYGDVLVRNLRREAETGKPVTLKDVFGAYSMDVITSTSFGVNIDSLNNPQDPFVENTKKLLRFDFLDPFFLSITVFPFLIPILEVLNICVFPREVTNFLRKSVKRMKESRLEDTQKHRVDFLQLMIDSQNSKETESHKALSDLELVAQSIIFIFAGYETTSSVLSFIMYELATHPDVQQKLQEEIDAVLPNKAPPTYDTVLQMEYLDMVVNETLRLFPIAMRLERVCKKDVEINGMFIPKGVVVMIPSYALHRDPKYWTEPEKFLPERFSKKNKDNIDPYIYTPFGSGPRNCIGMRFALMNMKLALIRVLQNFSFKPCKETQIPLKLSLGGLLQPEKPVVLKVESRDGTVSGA

| SMILES | IC50 [1] [µM] | IC50 [2] [µM] | also measured |
| --- | --- | --- | --- |
| COc1cc2nccc(N[C@H](C)c3cccc(C(F)F)c3F)c2cc1O[C@H]1CCOC1 | 0.0067 | 0.212 | – |
| C[C@@H](Nc1ccnc2cnc(N3CCS(=O)(=O)CC3)cc12)c1cccc(C(F)F)c1F | 0.0052 | 0.056 | Cmax [3]: 136 ng/mL; AUC at 24 h [4]: 406 ng·h/mL; bioavailability [5]: 36%; clearance [6]: 67 mL/min/kg; half-life [7]: 1.18 h |
| COc1cc2nc(C)nc(N[C@H](C)c3cc(N)cc(C(F)(F)F)c3)c2cc1O[C@H]1CCOC1 | – | 0.299 | IC50 [8]: 0.09 µM; inhibition in vivo at 50 mg/kg [9]: 49%; Activity [10]: Non-Toxic; Activity [11]: Active |
| CC(=O)N1CCN(c2cc3c(N[C@H](C)c4cccc(C(F)F)c4F)ccnc3cn2)CC1 | 0.0058 | 0.054 | Cmax [3]: 714 ng/mL; AUC at 24 h [4]: 1950 ng·h/mL; bioavailability [5]: 81%; clearance [6]: 35 mL/min/kg; half-life [7]: 1.53 h; fraction unbound at 4 h [12]: 0.0675; fraction unbound at 4 h [13]: 0.0529; fraction unbound at 4 h [14]: 0.0545; fraction unbound at 4 h [15]: 0.0481; IC50 [16]: 17.5 µM; IC50 [17]: 5.69 µM; IC50 [18]: 3.16 µM; IC50 [19]: 11.1 µM; IC50 [20]: > 50 µM; IC50 [21]: 2.45 µM; IC50 [8]: 0.322 µM; Drug uptake [22]: Active; inhibition in vivo at 50 mg/kg [9]: 76%; Activity [23]: Active |
| CC(=O)N1CCC(c2cc3c(N[C@H](C)c4cccc(C(F)F)c4F)ccnc3cn2)CC1 | 0.0097 | 0.077 | Cmax [3]: 424 ng/mL; AUC at 24 h [4]: 578 ng·h/mL; bioavailability [5]: 25%; clearance [6]: 40 mL/min/kg; half-life [7]: 0.88 h |
| CC(=O)NC1CCN(c2cc3c(N[C@H](C)c4cccc(C(F)F)c4F)ccnc3cn2)CC1 | 0.012 | 0.49 | – |
| COc1cc2nccc(N[C@H](C)c3cccc(C(F)F)c3F)c2cc1O[C@H]1CCN(C)C1 | 0.015 | 0.295 | – |
| CC(=O)N1CCC(c2cc3c(N[C@H](C)c4cccc(C(F)F)c4F)ccnc3cn2)C1 (some centres undefined) | 0.022 | 0.167 | – |
| COc1cc2nccc(N[C@H](C)c3cccc(C(F)F)c3F)c2cc1N1CCS(=O)(=O)CC1 | 0.0086 | 0.017 | Cmax [3]: 10 ng/mL; AUC at 24 h [4]: 29 ng·h/mL; bioavailability [5]: 5%; clearance [6]: 127 mL/min/kg; half-life [7]: 1.75 h |
| COc1cc2nccc(N[C@H](C)c3cccc(C(F)F)c3F)c2cc1O[C@H]1CCNC1 | 0.006 | 0.497 | – |
| COc1cc2nccc(N[C@H](C)c3cccc(C(F)F)c3F)c2cc1O[C@H]1CCN(C(=O)C2CCOCC2)C1 | 0.013 | 0.073 | – |
| COc1cc2nccc(N[C@H](C)c3cccc(C(F)F)c3F)c2cc1C1CCN(C(C)=O)CC1 | 0.011 | 1.03 | – |
| C[C@@H](Nc1ccnc2cnc(O[C@H]3CCOC3)cc12)c1cccc(C(F)F)c1F | 0.015 | 0.77 | – |
| COc1cc2nccc(N[C@H](C)c3cccc(C(F)F)c3F)c2cc1C1CC1 | 0.023 | 1.07 | – |
| C[C@@H](Nc1ccnc2cnc(N3CCC(O)CC3)cc12)c1cccc(C(F)F)c1F | 0.0085 | 0.156 | – |
| COc1cc2nccc(N[C@H](C)c3cccc(C(F)F)c3F)c2cc1OC1CCNCC1 | 0.013 | 1.07 | – |
| C[C@@H](Nc1ccnc2cnc(N3CCOCC3)cc12)c1cccc(C(F)F)c1F | 0.007 | 0.349 | – |
| COc1cc2nccc(N[C@H](C)c3cccc(C(F)F)c3F)c2cc1O[C@H]1CCN(C(=O)C2CC2)C1 | 0.01 | 0.092 | – |
| COc1cc2nccc(N[C@H](C)c3cccc(C(F)F)c3F)c2cc1O[C@H]1CCN(C(C)=O)C1 | 0.0038 | 0.045 | Cmax [3]: 77 ng/mL; AUC at 24 h [4]: 152 ng·h/mL; bioavailability [5]: 19%; clearance [6]: 107 mL/min/kg; half-life [7]: 0.45 h |
| C[C@@H](Nc1ccnc2cnc(N3CCN(C)C(=O)C3)cc12)c1cccc(C(F)F)c1F | 0.0069 | 0.13 | – |
| C[C@@H](Nc1ccnc2cnc(N3CCN(S(C)(=O)=O)CC3)cc12)c1cccc(C(F)F)c1F | 0.013 | – | – |
| COc1cc2nccc(N[C@H](C)c3cccc(C(F)F)c3F)c2cc1OC | 0.011 | 0.548 | – |
| COc1cc2nccc(N[C@H](C)c3cccc(C(F)F)c3F)c2cc1C1CCNCC1 | 0.014 | 0.798 | – |
| COc1cc2nccc(N[C@H](C)c3cccc(C(F)F)c3F)c2cc1N1CCN(C(C)=O)CC1 | 0.0088 | 0.03 | – |
